Reference: ChEMBL document CHEMBL1914435, “Synthesis and evaluation of novel macrocyclic antifungal peptides” (2011)
≈ marks a conversion by molar mass, not a printed value. Calls of active or inactive are those of the source. No cut-off for these calls is given here. Starred links: 1 amine or outer side, 2 acyl side, 3 side chain; linkers in the order of their positions; H or OH if unused. Positions of bridges follow the written chain, without caps; N, C: chain ends. Non-standard residues stand in square brackets, D forms with d. Residues, ends and D or L forms follow the SMILES beside them. *: point of attachment. pTerphenylCO(4''-OnC5H11) = CCCCCOc1ccc(-c2ccc(-c3ccc(C(=O)*)cc3)cc2)cc1; hTyr = N[C@@H](CCc1ccc(O)cc1)C(=O)O; Ethylenediamine = C(CN[*:2])N[*:1]; Palmitoyl = CCCCCCCCCCCCCCCC(=O)*; Hyp = O=C(O)[C@@H]1C[C@@H](O)CN1; AllylGly = C=CC[C@H](N)C(=O)O; Orn = NCCC[C@H](N)C(=O)O; NHNH2 = NN*

Key:
[1] = test system: Candida albicans; assay: Antifungal activity against Candida albicans CBS 9975 after 24 hrs by broth microdilution method; type: functional; conditions: for MIC: CBS 9975, 24 h
How it was run: (§1)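 Broth microdilution in YPD (1% yeast extract, 2% peptone, 1% dextrose). Compounds dissolved in water or 10% DMSO at 1 mg/mL, diluted fivefold in YPD, then serially twofold. CBS yeast isolates were grown on YPD agar for 24 h at 30 °C, then in YPD broth with shaking for 24 h. Inoculum was ~1.5 × 10³ cells/ml. Incubation at 30 °C. MIC read visually at 24 h as the lowest concentration giving full growth inhibition.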

[2] = test system: Candida albicans; assay: Antifungal activity against Candida albicans after 24 hrs by broth microdilution method; type: functional, organism-based; how it was run: as §1
[3] = test system: Candida dubliniensis; assay: Antifungal activity against Candida dubliniensis after 24 hrs by broth microdilution method; type: functional, organism-based; how it was run: as §1
[4] = test system: Nakaseomyces glabratus; assay: Antifungal activity against Candida glabrata after 24 hrs by broth microdilution method; type: functional, organism-based; how it was run: as §1
[5] = test system: Candida tropicalis; assay: Antifungal activity against Candida tropicalis after 24 hrs by broth microdilution method; type: functional, organism-based; how it was run: as §1
[6] = test system: Candida parapsilosis; assay: Antifungal activity against Candida parapsilosis after 24 hrs by broth microdilution method; type: functional, organism-based; how it was run: as §1
[7] = test system: Pichia kudriavzevii; assay: Antifungal activity against Candida krusei after 24 hrs by broth microdilution method; type: functional, organism-based; how it was run: as §1
[8] = test system: Candida albicans; assay: Antifungal activity against Candida albicans CBS 9975 assessed as enlarged round cells with distorted cytoplasm after 24 hrs by broth microdilution method; type: functional, organism-based
[9] = test system: Candida albicans; assay: Antifungal activity against Candida albicans CBS 9975 assessed as enlarged round cells with large vacuoles after 24 hrs by broth microdilution method; type: functional, organism-based
[10] = test system: Candida albicans; assay: Antifungal activity against Candida albicans CBS 9975 assessed as agglutinated enlarged round cells after 24 hrs by broth microdilution method; type: functional, organism-based
[11] = test system: Candida albicans; assay: Antifungal activity against Candida albicans CBS 9975 assessed as reduction in budding cells after 24 hrs by broth microdilution method; type: functional, organism-based

## CCCCCCCCCCCCCCCC(=O)N[C@H]1CCCC[C@@H](C(N)=O)NC(=O)[C@@H]2C[C@@H](O)CN2C(=O)[C@H](CCCN)NC(=O)[C@H](CCc2ccc(O)cc2)NC(=O)[C@@H]2C[C@@H](O)CN2C(=O)[C@H]([C@@H](C)O)NC1=O
[1]
  MIC: > 100 µg/mL

## CCCCCCCCCCCCCCCC(=O)N[C@H]1CCCC[C@@H](C(=O)O)NC(=O)[C@@H]2C[C@@H](O)CN2C(=O)[C@H](CCCN)NC(=O)[C@H](CCc2ccc(O)cc2)NC(=O)[C@@H]2C[C@@H](O)CN2C(=O)[C@H]([C@@H](C)O)NC1=O
[1]
  MIC: > 100 µg/mL

## CCCCCOc1ccc(-c2ccc(-c3ccc(C(=O)N[C@H]4CCCC[C@@H](C(=O)O)NC(=O)[C@@H]5C[C@@H](O)CN5C(=O)[C@H](CCCN)NC(=O)[C@H](CCc5ccc(O)cc5)NC(=O)[C@@H]5C[C@@H](O)CN5C(=O)[C@H]([C@@H](C)O)NC4=O)cc3)cc2)cc1
[1]
  MIC: > 100 µg/mL

## CCCCCOc1ccc(-c2ccc(-c3ccc(C(=O)N[C@H]4C/C=C\C[C@@H](CO)NC(=O)[C@@H]5C[C@@H](O)CN5C(=O)[C@H](CCCN)NC(=O)[C@H](CCc5ccc(O)cc5)NC(=O)[C@@H]5C[C@@H](O)CN5C(=O)[C@H]([C@@H](C)O)NC4=O)cc3)cc2)cc1
[1]
  Activity: Dose-dependent effect
  MIC: > 100 µg/mL

## CCCCCCCCCCCCCCCC(=O)N[C@H]1CSSC[C@@H](C(N)=O)NC(=O)[C@@H]2C[C@@H](O)CN2C(=O)[C@H](CCCN)NC(=O)[C@H](CCc2ccc(O)cc2)NC(=O)[C@@H]2C[C@@H](O)CN2C(=O)[C@H]([C@@H](C)O)NC1=O (Palmitoyl-CT[Hyp][hTyr][Orn][Hyp]C-NH2; disulfide 1-7)
[1]
  MIC: > 100 µg/mL

## CCCCCCCCCCCCCCCC(=O)N[C@H]1C/C=C\C[C@@H](C(N)=O)NC(=O)[C@@H]2C[C@@H](O)CN2C(=O)[C@H](CCCN)NC(=O)[C@H](CCc2ccc(O)cc2)NC(=O)[C@@H]2C[C@@H](O)CN2C(=O)[C@H]([C@@H](C)O)NC1=O (Palmitoyl-[AllylGly]T[Hyp][hTyr][Orn][Hyp][AllylGly]-NH2; staple (Z) 1-7)
[1]
  MIC: > 100 µg/mL

## CCCCCCCCCCCCCCCC(=O)N[C@H]1C/C=C\C[C@@H](C(=O)O)NC(=O)[C@@H]2C[C@@H](O)CN2C(=O)[C@H](CCCN)NC(=O)[C@H](CCc2ccc(O)cc2)NC(=O)[C@@H]2C[C@@H](O)CN2C(=O)[C@H]([C@@H](C)O)NC1=O (Palmitoyl-[AllylGly]T[Hyp][hTyr][Orn][Hyp][AllylGly]-OH; staple (Z) 1-7)
[1]
  MIC: > 100 µg/mL

## CCCCCCCCCCCCCCCC(=O)N[C@H]1CCCNC(=O)[C@@H]2C[C@@H](O)CN2C(=O)[C@H]([C@@H](C)O)NC(=O)[C@H](CCc2ccc(O)cc2)NC(=O)[C@@H]2C[C@@H](O)CN2C(=O)[C@H]([C@@H](C)O)NC1=O (Palmitoyl-[Orn]T[Hyp][hTyr]T[Hyp]; lactam 1-C)
[1]
  MIC: 25 µg/mL (≈ 26.1 µM)
[2]
  Activity: Active
[3]
  Activity: Active
[4]
  Activity: Active
[5]
  Activity: Active
[6]
  Activity: Active
[7]
  Activity: Active

## CCCCCCCCCCCCCCCC(=O)N[C@H]1CCCNC(=O)[C@@H]2C[C@@H](O)CN2C(=O)[C@H](CCCN)NC(=O)[C@H](CCc2ccc(O)cc2)NC(=O)[C@@H]2C[C@@H](O)CN2C(=O)[C@H]([C@@H](C)O)NC1=O (Palmitoyl-[Orn]T[Hyp][hTyr][Orn][Hyp]; lactam 1-C)
[1]
  MIC: 4.38 µg/mL (≈ 4.51 µM)
[2]
  Activity: Active
[3]
  Activity: Active
[4]
  Activity: Active
[5]
  Activity: Active
[6]
  Activity: Active
[7]
  Activity: Active

## CCCCCOc1ccc(-c2ccc(-c3ccc(C(=O)N[C@H]4CCCCNC(=O)[C@@H]5C[C@@H](O)CN5C(=O)[C@H](CCCN)NC(=O)[C@H](CCc5ccc(O)cc5)NC(=O)[C@@H]5C[C@@H](O)CN5C(=O)[C@H]([C@@H](C)O)NC4=O)cc3)cc2)cc1 ({pTerphenylCO(4''-OnC5H11)}-KT[Hyp][hTyr][Orn][Hyp]; lactam 1-C)
[1]
  MIC: > 100 µg/mL
[2]
  Activity: Active
[3]
  Activity: Active
[4]
  Activity: Active
[5]
  Activity: Active
[6]
  Activity: Active
[7]
  Activity: Active

## CCCCCOc1ccc(-c2ccc(-c3ccc(C(=O)N[C@H]4C/C=C\C[C@@H](C(=O)NCCN)NC(=O)[C@@H]5C[C@@H](O)CN5C(=O)[C@H](CCCN)NC(=O)[C@H](CCc5ccc(O)cc5)NC(=O)[C@@H]5C[C@@H](O)CN5C(=O)[C@H]([C@@H](C)O)NC4=O)cc3)cc2)cc1 ({pTerphenylCO(4''-OnC5H11)}-[AllylGly]T[Hyp][hTyr][Orn][Hyp][AllylGly]-Ethylenediamine; staple (Z) 1-7)
[1]
  Activity: Dose-dependent effect
  MIC: > 100 µg/mL

## CCCCCOc1ccc(-c2ccc(-c3ccc(C(=O)N[C@H]4C/C=C\C[C@@H](C(=O)NN)NC(=O)[C@@H]5C[C@@H](O)CN5C(=O)[C@H](CCCN)NC(=O)[C@H](CCc5ccc(O)cc5)NC(=O)[C@@H]5C[C@@H](O)CN5C(=O)[C@H]([C@@H](C)O)NC4=O)cc3)cc2)cc1 ({pTerphenylCO(4''-OnC5H11)}-[AllylGly]T[Hyp][hTyr][Orn][Hyp][AllylGly]-NHNH2; staple (Z) 1-7)
[1]
  Activity: Dose-dependent effect
  MIC: > 100 µg/mL

## CCCCCOc1ccc(-c2ccc(-c3ccc(C(=O)N[C@H]4C/C=C\C[C@@H](C(=O)O)NC(=O)[C@@H]5C[C@@H](O)CN5C(=O)[C@H](CCCN)NC(=O)[C@H](CCc5ccc(O)cc5)NC(=O)[C@@H]5C[C@@H](O)CN5C(=O)[C@H]([C@@H](C)O)NC4=O)cc3)cc2)cc1 ({pTerphenylCO(4''-OnC5H11)}-[AllylGly]T[Hyp][hTyr][Orn][Hyp][AllylGly]-OH; staple (Z) 1-7)
[8]
  Activity: Active
[9]
  Activity: Active
[10]
  Activity: Active
[1]
  Activity: Dose-dependent effect
  MIC: > 100 µg/mL
[11]
  Activity: Active

## CCCCCOc1ccc(-c2ccc(-c3ccc(C(=O)N[C@H]4C/C=C\C[C@@H](C(=O)OC)NC(=O)[C@@H]5C[C@@H](O)CN5C(=O)[C@H](CCCN)NC(=O)[C@H](CCc5ccc(O)cc5)NC(=O)[C@@H]5C[C@@H](O)CN5C(=O)[C@H]([C@@H](C)O)NC4=O)cc3)cc2)cc1 ({pTerphenylCO(4''-OnC5H11)}-[AllylGly]T[Hyp][hTyr][Orn][Hyp][AllylGly]-OMe; staple (Z) 1-7)
[1]
  MIC: > 100 µg/mL

## CCCCCOc1ccc(-c2ccc(-c3ccc(C(=O)N[C@H]4CCCNC(=O)[C@@H]5C[C@@H](O)CN5C(=O)[C@H]([C@@H](C)O)NC(=O)[C@H](CCc5ccc(O)cc5)NC(=O)[C@@H]5C[C@@H](O)CN5C(=O)[C@H]([C@@H](C)O)NC4=O)cc3)cc2)cc1 ({pTerphenylCO(4''-OnC5H11)}-[Orn]T[Hyp][hTyr]T[Hyp]; lactam 1-C)
[1]
  MIC: 0.47 µg/mL (≈ 0.442 µM)
[2]
  Activity: Active
[3]
  Activity: Active
[4]
  Activity: Active
[5]
  Activity: Active
[6]
  Activity: Active
[7]
  Activity: Active

## CCCCCOc1ccc(-c2ccc(-c3ccc(C(=O)N[C@H]4CCCNC(=O)[C@@H]5C[C@@H](O)CN5C(=O)[C@H](CCCN)NC(=O)[C@H](CCc5ccc(O)cc5)NC(=O)[C@@H]5C[C@@H](O)CN5C(=O)[C@H]([C@@H](C)O)NC4=O)cc3)cc2)cc1 ({pTerphenylCO(4''-OnC5H11)}-[Orn]T[Hyp][hTyr][Orn][Hyp]; lactam 1-C)
[1]
  MIC: 0.14 µg/mL (≈ 0.13 µM)
[2]
  Activity: Active
[3]
  Activity: Active
[4]
  Activity: Active
[5]
  Activity: Active
[6]
  Activity: Active
[7]
  Activity: Active

## CC[C@H](C)C[C@H](C)CCCCCCCCC(=O)N[C@H]1C[C@@H](O)[C@@H](NCCN)NC(=O)[C@@H]2[C@@H](O)CCN2C(=O)[C@H]([C@H](O)CCN)NC(=O)[C@H]([C@H](O)[C@@H](O)c2ccc(O)cc2)NC(=O)[C@@H]2C[C@@H](O)CN2C(=O)[C@H]([C@@H](C)O)NC1=O [CASPOFUNGIN]
[1]
  MIC: 0.025 µg/mL (≈ 0.0229 µM)
